Source: ChEMBL document CHEMBL1140232, “Surprising alteration of antibacterial activity of 5"-modified neomycin against resistant bacteria” (2008)
Values after ≈ are worked out from the molar mass of the structure shown.

Assays:
Staphylococcus aureus [1] = experiment: Antibacterial activity against methicillin-resistant Staphylococcus aureus ATCC 33591 after 12 to 18 hrs; format: functional
Outline: (§1)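 Broth microdilution MIC. Culture diluted with broth to an absorbance of 0.08–0.1 at 625 nm. 100 μL of this was diluted into 10 mL broth and dispensed into 96-well plates. Each well received 50 μL inoculum plus 50 μL of a 2-fold compound dilution series. Plates were incubated at 35°C for 12–18 h. MIC is the lowest concentration that inhibits growth, from at least three repeats.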

Enterococcus faecalis [2] = experiment: Antibacterial activity against vancomycin-resistant Enterococcus faecalis ATCC 51299 expressing vanB, ant(6)-1, aac(6')-aph(2') resistant gene after 12 to 18 hrs; format: functional; outline: as §1
Klebsiella pneumoniae [3] = experiment: Antibacterial activity against multidrug-resistant Klebsiella pneumoniae ATCC 700603 isolate after 12 to 18 hrs; format: functional; outline: as §1
Klebsiella pneumoniae [4] = experiment: Antibacterial activity against ampicillin-resistant and aminoglycosides-susceptible Klebsiella pneumoniae ATCC 13883 after 12 to 18 hrs; format: functional; outline: as §1
Enterococcus faecalis [5] = experiment: Antibacterial activity against vancomycin-susceptible and aminoglycosides-resistant Enterococcus faecalis ATCC 29212 after 12 to 18 hrs; format: functional; outline: as §1
Enterococcus [6] = experiment: Ratio of kcat to Km of Enterococcus APH(3')-3a
Enterococcus [7] = experiment: Activity of Enterococcus APH(3')-3a
Escherichia coli [8] = experiment: Antibacterial activity against Escherichia coli TG1 pSF815 plasmid encoded for AAC(6')/APH(2') after 12 to 18 hrs; format: functional
Outline: (§2)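 Broth microdilution. Bacterial suspension adjusted with broth to absorbance 0.08–0.1 at 625 nm, diluted further in broth, and mixed in wells with 2-fold serial dilutions of compound. Plates incubated at 35°C for 12–18 h. MIC is the lowest concentration inhibiting growth; each determination repeated at least three times.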

Escherichia coli [9] = experiment: Antibacterial activity against Escherichia coli TG1 pTZ19U-3 plasmid encoded for APH(3')-1 after 12 to 18 hrs; format: functional; outline: as §2
Escherichia coli [10] = experiment: Antibacterial activity against aminoglycoside-susceptible Escherichia coli ATCC 25922 after 12 to 18 hrs; format: functional; outline: as §2
Staphylococcus aureus [11] = experiment: Antibacterial activity against aminoglycoside-susceptible Staphylococcus aureus ATCC 25923 after 12 to 18 hrs; format: functional; outline: as §2
Escherichia coli [12] = experiment: Antibacterial activity against Escherichia coli TG1 pET28a plasmid encoded for APH(3')-3a after 12 to 18 hrs; format: functional; outline: as §2
Pseudomonas aeruginosa = experiment: Antibacterial activity against aminoglycosides-resistant Pseudomonas aeruginosa ATCC 27853 expressing APH(3')-2b after 12 to 18 hrs; format: functional; outline: as §1
Escherichia coli [13] = experiment: Antibacterial activity against aminoglycoside-susceptible Escherichia coli TG1 after 12 to 18 hrs; format: functional; outline: as §2

Molecule | MIC (Staphylococcus aureus [1]) [µg/mL] | MIC (Enterococcus faecalis [2]) [µg/mL] | MIC (Klebsiella pneumoniae [3]) [µg/mL] | MIC (Klebsiella pneumoniae [4]) [µg/mL] | MIC (Enterococcus faecalis [5]) [µg/mL] | kcat/Km (Enterococcus [6]) [×10⁴ /M/s] | Km (Enterococcus [7]) [µM] | Vmax (Enterococcus [7]) [µmol/min/mg] | kcat (Enterococcus [7]) [s⁻¹] | MIC (Escherichia coli [8]) [µg/mL] | MIC (Escherichia coli [9]) [µg/mL] | MIC (Escherichia coli [10]) [µg/mL] | MIC (Staphylococcus aureus [11]) [µg/mL] | MIC (Escherichia coli [12]) [µg/mL] | MIC (Pseudomonas aeruginosa) [µg/mL] | MIC (Escherichia coli [13]) [µg/mL]
GENTAMICIN | 2 | > 250 | 8 | 1 | 8 | – | – | – | – | – | – | – | – | – | – | –
CCCCCCCCCCCCCCCC(=O)NC[C@H]1O[C@@H](O[C@@H]2[C@@H](O)[C@H](N)C[C@H](N)[C@H]2O[C@H]2O[C@H](CN)[C@@H](O)[C@H](O)[C@H]2N)[C@H](O)[C@@H]1O[C@H]1O[C@@H](CN)[C@@H](O)[C@H](O)[C@H]1N | 2 (≈ 2.35 µM) | 4 (≈ 4.69 µM) | 16 (≈ 18.8 µM) | 8 (≈ 9.39 µM) | 2 (≈ 2.35 µM) | 0.72 | 58 | 0.85 | 0.42 | 16 (≈ 18.8 µM) | 8 (≈ 9.39 µM) | 4 (≈ 4.69 µM) | 2 (≈ 2.35 µM) | 1 (≈ 1.17 µM) | 4 (≈ 4.69 µM) | 2 (≈ 2.35 µM)
CCCCCCCCCCCCCCCCCC(=O)NC[C@H]1O[C@@H](O[C@@H]2[C@@H](O)[C@H](N)C[C@H](N)[C@H]2O[C@H]2O[C@H](CN)[C@@H](O)[C@H](O)[C@H]2N)[C@H](O)[C@@H]1O[C@H]1O[C@@H](CN)[C@@H](O)[C@H](O)[C@H]1N | 4 (≈ 4.54 µM) | 8 (≈ 9.09 µM) | 32 (≈ 36.4 µM) | 8 (≈ 9.09 µM) | 4 (≈ 4.54 µM) | 0.7 | 60 | 0.84 | 0.42 | 32 (≈ 36.4 µM) | 8 (≈ 9.09 µM) | 4 (≈ 4.54 µM) | 4 (≈ 4.54 µM) | 2 (≈ 2.27 µM) | 8 (≈ 9.09 µM) | 2 (≈ 2.27 µM)
NCC[C@H](O)C(=O)N[C@@H]1C[C@H](N)[C@@H](O[C@H]2O[C@H](CN)[C@@H](O)[C@H](O)[C@H]2O)[C@H](O)[C@H]1O[C@H]1O[C@H](CO)[C@@H](O)[C@H](N)[C@H]1O [AMIKACIN] | 8 (≈ 13.7 µM) | ≥ 250 | 0.5 (≈ 0.854 µM) | 1 (≈ 1.71 µM) | 32 (≈ 54.6 µM) | 2.4 | 57.4 | 2.75 | 1.38 | – | – | – | – | 1 (≈ 1.71 µM) | 0.5 (≈ 0.854 µM) | –
NCC(=O)NCC(=O)NC[C@H]1O[C@@H](O[C@@H]2[C@@H](O)[C@H](N)C[C@H](N)[C@H]2O[C@H]2O[C@H](CN)[C@@H](O)[C@H](O)[C@H]2N)[C@H](O)[C@@H]1O[C@H]1O[C@@H](CN)[C@@H](O)[C@H](O)[C@H]1N | 32 (≈ 44 µM) | ≥ 250 | 8 (≈ 11 µM) | 4 (≈ 5.5 µM) | 64 (≈ 87.9 µM) | – | – | – | – | 16 (≈ 22 µM) | 125 (≈ 172 µM) | 16 (≈ 22 µM) | 2 (≈ 2.75 µM) | – | 16 (≈ 22 µM) | 16 (≈ 22 µM)
CN(C)Cc1cn(C[C@H]2O[C@@H](O[C@@H]3[C@@H](O)[C@H](N)C[C@H](N)[C@H]3O[C@H]3O[C@H](CN)[C@@H](O)[C@H](O)[C@H]3N)[C@H](O)[C@@H]2O[C@H]2O[C@@H](CN)[C@@H](O)[C@H](O)[C@H]2N)nn1 | – | – | – | – | – | 0.28 | 120 | 0.65 | 0.33 | 16 (≈ 22.1 µM) | ≥ 2000 | 8 (≈ 11.1 µM) | 2 (≈ 2.77 µM) | 64 (≈ 88.5 µM) | – | 8 (≈ 11.1 µM)
NC[C@@H]1O[C@H](O[C@H]2[C@@H](O)[C@H](O[C@@H]3[C@@H](O)[C@H](N)C[C@H](N)[C@H]3O[C@H]3O[C@H](CN)[C@@H](O)[C@H](O)[C@H]3N)O[C@@H]2CO)[C@H](N)[C@@H](O)[C@@H]1O [FRAMYCETIN] | 125 (≈ 203 µM) | ≥ 250 | 16 (≈ 26 µM) | 4 (≈ 6.51 µM) | 64 (≈ 104 µM) | 26.8 | 6 | 3.22 | 1.61 | 4 (≈ 6.51 µM) | ≥ 2000 | 4 (≈ 6.51 µM) | 1 (≈ 1.63 µM) | 64 (≈ 104 µM) | 64 (≈ 104 µM) | 4 (≈ 6.51 µM)
NCC[C@H](O)C(=O)NC[C@H]1O[C@@H](O[C@@H]2[C@@H](O)[C@H](N)C[C@H](N)[C@H]2O[C@H]2O[C@H](CN)[C@@H](O)[C@H](O)[C@H]2N)[C@H](O)[C@@H]1O[C@H]1O[C@@H](CN)[C@@H](O)[C@H](O)[C@H]1N | – | – | – | – | – | 0.94 | 50 | 0.93 | 0.47 | 16 (≈ 22.4 µM) | ≥ 2000 | 8 (≈ 11.2 µM) | 1 (≈ 1.4 µM) | 125 (≈ 175 µM) | – | 16 (≈ 22.4 µM)
CC(=O)NCC1CN(Cc2cn(C[C@H]3O[C@@H](O[C@@H]4[C@@H](O)[C@H](N)C[C@H](N)[C@H]4O[C@H]4O[C@H](CN)[C@@H](O)[C@H](O)[C@H]4N)[C@H](O)[C@@H]3O[C@H]3O[C@@H](CN)[C@@H](O)[C@H](O)[C@H]3N)nn2)C(=O)O1 (some centres not stated) | – | – | – | – | – | 0.13 | 160 | 0.41 | 0.21 | 32 (≈ 38.3 µM) | ≥ 2000 | 32 (≈ 38.3 µM) | 4 (≈ 4.79 µM) | 125 (≈ 150 µM) | – | 16 (≈ 19.1 µM)
NC[C@@H]1O[C@H](O[C@H]2[C@@H](O)[C@H](O[C@@H]3[C@@H](O)[C@H](N)C[C@H](N)[C@H]3O[C@H]3O[C@H](CN)[C@@H](O)[C@H](O)[C@H]3N)O[C@@H]2Cn2cc(CNC(=O)[C@@H]3CCCN3)nn2)[C@H](N)[C@@H](O)[C@@H]1O | – | – | – | – | – | 0.14 | 175 | 0.4 | 0.2 | 16 (≈ 20.2 µM) | ≥ 2000 | 16 (≈ 20.2 µM) | 2 (≈ 2.53 µM) | 64 (≈ 80.8 µM) | – | 16 (≈ 20.2 µM)
NC[C@@H]1O[C@H](O[C@H]2[C@@H](O)[C@H](O[C@@H]3[C@@H](O)[C@H](N)C[C@H](N)[C@H]3O[C@H]3O[C@H](CN)[C@@H](O)[C@H](O)[C@H]3N)O[C@@H]2CNC(=O)[C@H]2CCCN2)[C@H](N)[C@@H](O)[C@@H]1O | – | – | – | – | – | 0.51 | 70 | 0.72 | 0.36 | 16 (≈ 22.5 µM) | ≥ 2000 | 8 (≈ 11.3 µM) | 0.5 (≈ 0.703 µM) | 64 (≈ 90 µM) | – | 8 (≈ 11.3 µM)
NCC(=O)NC[C@H]1O[C@@H](O[C@@H]2[C@@H](O)[C@H](N)C[C@H](N)[C@H]2O[C@H]2O[C@H](CN)[C@@H](O)[C@H](O)[C@H]2N)[C@H](O)[C@@H]1O[C@H]1O[C@@H](CN)[C@@H](O)[C@H](O)[C@H]1N | 16 (≈ 23.9 µM) | ≥ 250 | 8 (≈ 11.9 µM) | 4 (≈ 5.96 µM) | 32 (≈ 47.7 µM) | 0.6 | 75 | 0.88 | 0.44 | 8 (≈ 11.9 µM) | 500 (≈ 745 µM) | 16 (≈ 23.9 µM) | 1 (≈ 1.49 µM) | 32 (≈ 47.7 µM) | 8 (≈ 11.9 µM) | 8 (≈ 11.9 µM)
NC[C@@H]1O[C@H](O[C@H]2[C@@H](O)[C@H](O[C@@H]3[C@@H](O)[C@H](N)C[C@H](N)[C@H]3O[C@H]3O[C@H](CN)[C@@H](O)[C@H](O)[C@H]3N)O[C@@H]2CNC(=O)[C@@H](N)CO)[C@H](N)[C@@H](O)[C@@H]1O | – | – | – | – | – | 1.2 | 42 | 1.01 | 0.51 | 16 (≈ 22.8 µM) | ≥ 2000 | 8 (≈ 11.4 µM) | 1 (≈ 1.43 µM) | 32 (≈ 45.7 µM) | – | 8 (≈ 11.4 µM)
CN[C@H](CC(C)C)C(=O)N[C@H]1C(=O)N[C@@H](CC(N)=O)C(=O)N[C@H]2C(=O)N[C@H]3C(=O)N[C@H](C(=O)N[C@H](C(=O)O)c4cc(O)cc(O)c4-c4cc3ccc4O)[C@H](O)c3ccc(c(Cl)c3)Oc3cc2cc(c3O[C@@H]2O[C@H](CO)[C@@H](O)[C@H](O)[C@H]2O[C@H]2C[C@](C)(N)[C@H](O)[C@H](C)O2)Oc2ccc(cc2Cl)[C@H]1O [VANCOMYCIN] | – | 125 (≈ 86.3 µM) | – | – | – | – | – | – | – | – | – | – | – | – | – | –
